Source: ChEMBL document CHEMBL1255453, “Affinity of ceftaroline and other beta-lactams for penicillin-binding proteins from Staphylococcus aureus and Streptococcus pneumoniae” (Antimicrob Agents Chemother, 2010)
Values after ≈ are worked out from the molar mass of the structure shown.

Columns and labels:
[1] = Binding affinity to against penicillin-susceptible Streptococcus pneumoniae 1076 PBP1B by competitive binding assay
Outline: (§1)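 Whole pneumococcal cells grown to OD600 0.3 in Todd-Hewitt broth with 0.5% yeast extract, resuspended in 50 mM NaPO4 pH 7.0. Cells (10^8–5 × 10^8 CFU/ml) incubated with β-lactam 10 min at 37°C, then Bocillin FL 10 μg/ml, 15 min at 37°C. SDS-PAGE, 520 nm fluorescence; IC50 = 50% inhibition of Bocillin FL binding; 2 experiments.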

[2] = Binding affinity to penicillin-resistant Streptococcus pneumoniae 24 PBP2A by competitive binding assay; outline: as §1
[3] = molecular target: T1, Penicillin-binding protein 1A (Streptococcus pneumoniae serotype 4 (strain ATCC BAA-334 / TIGR4), UniProt Q04707); experiment: Binding affinity to penicillin-resistant Streptococcus pneumoniae 2527 PBP1A by competitive binding assay
T1 sequence (Q04707 whole entry): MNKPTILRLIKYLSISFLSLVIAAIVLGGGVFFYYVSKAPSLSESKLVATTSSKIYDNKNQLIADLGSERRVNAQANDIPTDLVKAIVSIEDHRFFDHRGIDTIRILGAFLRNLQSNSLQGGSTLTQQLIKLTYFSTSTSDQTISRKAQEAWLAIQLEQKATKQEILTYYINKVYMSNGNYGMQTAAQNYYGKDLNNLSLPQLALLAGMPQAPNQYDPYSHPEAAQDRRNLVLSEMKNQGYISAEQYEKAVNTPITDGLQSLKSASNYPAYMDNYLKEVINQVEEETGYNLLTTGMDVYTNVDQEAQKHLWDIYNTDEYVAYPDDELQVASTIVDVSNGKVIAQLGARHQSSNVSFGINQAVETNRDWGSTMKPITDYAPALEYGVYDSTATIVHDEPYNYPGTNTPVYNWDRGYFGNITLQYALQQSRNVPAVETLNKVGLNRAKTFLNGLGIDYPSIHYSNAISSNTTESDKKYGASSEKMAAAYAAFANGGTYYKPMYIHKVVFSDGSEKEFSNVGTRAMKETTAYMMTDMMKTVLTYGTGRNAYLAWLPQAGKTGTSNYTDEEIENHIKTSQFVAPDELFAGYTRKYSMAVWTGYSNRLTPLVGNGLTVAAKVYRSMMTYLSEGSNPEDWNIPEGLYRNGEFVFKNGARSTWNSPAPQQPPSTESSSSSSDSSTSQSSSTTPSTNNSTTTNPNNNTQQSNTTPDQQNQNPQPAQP
Outline: (§2)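 Whole pneumococcal cells were grown to OD600 0.3 in Todd-Hewitt broth plus 0.5% yeast extract, then resuspended in 50 mM NaPO4, pH 7.0. Cells at 10^8 to 5 × 10^8 CFU/ml were exposed to β-lactam for 10 min at 37°C, alongside a reference without drug. They were then labeled with 10 μg/ml Bocillin FL for 15 min at 37°C. Proteins were resolved by SDS-PAGE and fluorescence read at 520 nm. IC50 was taken as 50% inhibition of Bocillin FL binding, from 2 experiments.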

[4] = molecular target: T2, Penicillin-binding protein 2B (Streptococcus pneumoniae serotype 4 (strain ATCC BAA-334 / TIGR4), UniProt P0A3M5); experiment: Binding affinity to penicillin-resistant Streptococcus pneumoniae 24 PBP2B by competitive binding assay; outline: as §2
T2 sequence (P0A3M5 whole entry): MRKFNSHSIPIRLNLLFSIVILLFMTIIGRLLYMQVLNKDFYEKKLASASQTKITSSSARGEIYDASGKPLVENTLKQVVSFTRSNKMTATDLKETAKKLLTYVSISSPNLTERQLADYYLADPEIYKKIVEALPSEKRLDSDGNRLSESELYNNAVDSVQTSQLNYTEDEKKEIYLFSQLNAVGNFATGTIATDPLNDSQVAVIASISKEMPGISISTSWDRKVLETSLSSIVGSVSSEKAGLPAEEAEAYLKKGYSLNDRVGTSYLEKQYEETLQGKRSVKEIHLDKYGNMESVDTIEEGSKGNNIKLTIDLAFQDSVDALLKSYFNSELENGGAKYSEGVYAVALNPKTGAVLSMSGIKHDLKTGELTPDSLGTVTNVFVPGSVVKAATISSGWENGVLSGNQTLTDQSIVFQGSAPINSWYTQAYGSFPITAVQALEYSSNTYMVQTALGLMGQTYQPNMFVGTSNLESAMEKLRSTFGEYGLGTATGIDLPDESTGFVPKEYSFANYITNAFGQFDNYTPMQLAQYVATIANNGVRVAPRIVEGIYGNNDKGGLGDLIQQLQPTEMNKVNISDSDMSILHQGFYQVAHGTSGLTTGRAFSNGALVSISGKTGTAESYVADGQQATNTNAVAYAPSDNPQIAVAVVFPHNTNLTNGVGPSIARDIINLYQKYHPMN

[5] = molecular target: T1, Penicillin-binding protein 1A; experiment: Binding affinity to penicillin-resistant Streptococcus pneumoniae 24 PBP1A by competitive binding assay; outline: as §1
[6] = Binding affinity to penicillin-resistant Streptococcus pneumoniae 24 PBP3 by competitive binding assay; outline: as §2
[7] = Binding affinity to penicillin-resistant Streptococcus pneumoniae 2527 PBP1B by competitive binding assay; outline: as §2
[8] = molecular target: T1, Penicillin-binding protein 1A; experiment: Binding affinity to against penicillin-susceptible Streptococcus pneumoniae 1076 PBP1A by competitive binding assay; outline: as §1
[9] = molecular target: T2, Penicillin-binding protein 2B; experiment: Binding affinity to penicillin-resistant Streptococcus pneumoniae 3413 PBP2B by competitive binding assay; outline: as §2
[10] = Binding affinity to penicillin-resistant Streptococcus pneumoniae 2527 PBP2A by competitive binding assay; outline: as §2
[11] = molecular target: Penicillin-binding protein 2x (Streptococcus pneumoniae serotype 4 (strain ATCC BAA-334 / TIGR4), UniProt P14677); experiment: Binding affinity to penicillin-resistant Streptococcus pneumoniae 24 PBP2X by competitive binding assay; outline: as §2
[12] = Binding affinity to against penicillin-susceptible Streptococcus pneumoniae 1076 PBP3 by competitive binding assay; outline: as §1

Chain of Penicillin-binding protein 2x (P14677 whole entry, looked up): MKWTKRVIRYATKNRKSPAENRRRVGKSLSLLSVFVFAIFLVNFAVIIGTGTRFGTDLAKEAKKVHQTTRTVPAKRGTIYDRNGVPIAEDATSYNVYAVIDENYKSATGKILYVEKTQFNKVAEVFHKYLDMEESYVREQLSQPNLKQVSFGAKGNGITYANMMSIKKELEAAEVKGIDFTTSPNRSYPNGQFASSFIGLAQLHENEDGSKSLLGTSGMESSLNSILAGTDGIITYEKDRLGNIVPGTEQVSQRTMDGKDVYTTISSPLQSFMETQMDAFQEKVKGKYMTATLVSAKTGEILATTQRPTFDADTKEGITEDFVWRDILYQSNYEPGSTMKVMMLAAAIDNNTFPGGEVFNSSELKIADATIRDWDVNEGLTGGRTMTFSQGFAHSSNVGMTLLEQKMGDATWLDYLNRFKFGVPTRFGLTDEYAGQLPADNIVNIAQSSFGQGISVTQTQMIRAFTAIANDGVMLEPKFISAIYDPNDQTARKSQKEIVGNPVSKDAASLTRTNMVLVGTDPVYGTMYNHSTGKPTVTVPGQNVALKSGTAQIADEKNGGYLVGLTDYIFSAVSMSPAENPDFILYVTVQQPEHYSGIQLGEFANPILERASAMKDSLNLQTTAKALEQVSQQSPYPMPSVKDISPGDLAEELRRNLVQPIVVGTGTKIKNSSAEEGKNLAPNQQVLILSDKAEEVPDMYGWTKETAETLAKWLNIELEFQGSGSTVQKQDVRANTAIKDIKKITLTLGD

| SMILES | IC50 [1] [µg/mL] | IC50 [2] [µg/mL] | IC50 [3] [nM] | IC50 [4] [nM] | IC50 [5] [nM] | IC50 [6] [µg/mL] | IC50 [7] [µg/mL] | IC50 [8] [nM] | IC50 [9] [nM] | IC50 [10] [µg/mL] | IC50 [11] [nM] | IC50 [12] [µg/mL] |
| --- | --- | --- | --- | --- | --- | --- | --- | --- | --- | --- | --- | --- |
| CO/N=C(\C(=O)N[C@@H]1C(=O)N2C(C(=O)O)=C(COC(C)=O)CS[C@H]12)c1csc(N)n1 [CEFOTAXIME] | 0.25 (≈ 0.549 µM) | 0.5 (≈ 1.1 µM) | 549 | 35100 | 274 | 0.1 (≈ 0.22 µM) | 0.25 (≈ 0.549 µM) | 220 | 35100 | 0.25 (≈ 0.549 µM) | 2200 | 0.1 (≈ 0.22 µM) |
| CO/N=C(\C(=O)N[C@@H]1C(=O)N2C(C(=O)O)=C(CSc3nc(=O)c(O)nn3C)CS[C@H]12)c1csc(N)n1 [CEFTRIAXONE] | 0.1 (≈ 0.18 µM) | 1 (≈ 1.8 µM) | 451 | 28900 | 451 | 0.25 (≈ 0.451 µM) | 0.125 (≈ 0.225 µM) | 180 | 28900 | 0.25 (≈ 0.451 µM) | 1800 | 0.1 (≈ 0.18 µM) |
